Legend:
Procathepsin L = Procathepsin L (Homo sapiens, UniProt P07711); assay: Inhibition of human recombinant cathepsin L after 1 hr
Cathepsin B = Cathepsin B (Homo sapiens, UniProt P07858); assay: Inhibition of human recombinant cathepsin B after 1 hr
Dipeptidyl peptidase 1 = Dipeptidyl peptidase 1 (Homo sapiens, UniProt P53634); assay: Inhibition of human recombinant cathepsin C after 1 hr
Cathepsin K = target: T1, Cathepsin K (Homo sapiens, UniProt P43235); assay: Inhibition of human recombinant cathepsin K after 1 hr
T1 sequence (P43235 whole entry): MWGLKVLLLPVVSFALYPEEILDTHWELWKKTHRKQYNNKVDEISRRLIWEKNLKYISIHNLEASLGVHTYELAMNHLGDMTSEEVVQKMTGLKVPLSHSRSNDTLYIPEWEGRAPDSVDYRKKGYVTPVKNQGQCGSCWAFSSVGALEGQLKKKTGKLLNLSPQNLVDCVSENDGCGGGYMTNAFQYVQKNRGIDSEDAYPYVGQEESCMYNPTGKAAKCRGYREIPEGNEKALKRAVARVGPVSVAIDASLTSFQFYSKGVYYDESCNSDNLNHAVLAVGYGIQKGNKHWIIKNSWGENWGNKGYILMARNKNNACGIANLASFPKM

Cathepsin S = Cathepsin S (Homo sapiens, UniProt P25774); assay: Inhibition of human recombinant cathepsin S after 1 hr
[1] = Metabolic stability in rat plasma assessed as compound remaining after 30 mins by HPLC analysis; assay type: ADME, cell-free; settings: read-out: Stability
In short: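 Compound was incubated in rat plasma for 30 min, then % compound remaining was determined. Values are the mean of two or more independent assays.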

Mus musculus [2] = assay: In vivo inhibition of cathepsin C in C57BL/6J mouse lung homogenates assessed as cleavage of H-Gly-Arg)2 R110 at 30 mg/kg, po after 0.5 hrs; assay type: functional; set-up: scale not given: the % may be the effect or the level left
In short: (§1)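 Oral dose of 30 mg/kg to C57BL/6J mice, n = 5 per group. Crude lung homogenate was taken at 0.5, 1.5 and 3 h. Cathepsin C activity was measured by cleavage of (H-Gly-Arg)2 R110 at 10 μM and expressed as % inhibition.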

Mus musculus [3] = assay: In vivo inhibition of cathepsin C in C57BL/6J mouse lung homogenates assessed as cleavage of H-Gly-Arg)2 R110 at 30 mg/kg administered intranasally after 0.5 hrs; assay type: functional; set-up: scale not given: the % may be the effect or the level left
[4] = Bioavailability in dog at 5 mg/kg, iv and 10 mg/kg, po; assay type: ADME, organism-based, Canis lupus familiaris; settings: in vivo
Mus musculus [5] = assay: In vivo inhibition of cathepsin C in C57BL/6J mouse lung homogenates assessed as cleavage of H-Gly-Arg)2 R110 at 30 mg/kg, po after 3 hrs; assay type: functional; set-up: scale not given: the % may be the effect or the level left; in short: as §1
[6] = Plasma clearance in dog at 5 mg/kg, iv and 10 mg/kg, po; assay type: ADME, organism-based, Canis lupus familiaris
Mus musculus [7] = assay: In vivo inhibition of cathepsin C in C57BL/6J mouse lung homogenates assessed as cleavage of H-Gly-Arg)2 R110 at 30 mg/kg administered intranasally after 3 hrs; assay type: functional; set-up: scale not given: the % may be the effect or the level left
[8] = Volume of distribution at steady state in mouse at 5 mg/kg, iv and 20 mg/kg, po; assay type: ADME, organism-based; settings: in vivo, read-out: Vdss
[9] = Plasma clearance in mouse at 5 mg/kg, iv and 20 mg/kg, po; assay type: ADME, organism-based
[10] = Half life in rat at 1 mg/kg, iv and 2 mg/kg, po; assay type: ADME, organism-based; settings: in vivo
Rattus norvegicus [11] = assay: Bioavailability in rat at 1 mg/kg, iv and 2 mg/kg, po; assay type: ADME, organism-based; settings: in vivo
Mus musculus [12] = assay: In vivo inhibition of cathepsin C in C57BL/6J mouse lung homogenates assessed as cleavage of H-Gly-Arg)2 R110 at 30 mg/kg, po after 1.5 hrs; assay type: functional; set-up: scale not given: the % may be the effect or the level left; in short: as §1
[13] = Half life in dog at 5 mg/kg, iv and 10 mg/kg, po; assay type: ADME, organism-based, Canis lupus familiaris; settings: in vivo
Rattus norvegicus [14] = assay: AUC in rat at 2 mg/kg, po; assay type: ADME, organism-based, Plasma; set-up: dose 2 mg/kg, route oral; settings: in vivo
Mus musculus [15] = assay: In vivo inhibition of cathepsin C in C57BL/6J mouse plasma assessed as cleavage of H-Gly-Arg)2 R110 at 30 mg/kg, po after 30 mins; assay type: functional; set-up: scale not given: the % may be the effect or the level left
In short: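 Female/male not stated; mice dosed orally at 30 mg/kg (n = 5). Plasma cathepsin C activity was read as cleavage of (H-Gly-Arg)2 R110 substrate at 10 μM, sampled 30 min post-dose as part of a time course.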

[16] = Volume of distribution at steady state in dog at 5 mg/kg, iv and 10 mg/kg, po; assay type: ADME, organism-based, Canis lupus familiaris; settings: in vivo, read-out: Vdss
[17] = Half life in mouse at 5 mg/kg, iv and 20 mg/kg, po; assay type: ADME, organism-based; settings: in vivo
[18] = AUC in dog at 10 mg/kg, po; assay type: ADME, organism-based, Canis lupus familiaris; set-up: dose 10 mg/kg, route oral; settings: plasma
[19] = Bioavailability in mouse at 5 mg/kg, iv and 20 mg/kg, po; assay type: ADME, organism-based; settings: in vivo
[20] = Volume of distribution at steady state in rat at 1 mg/kg, iv and 2 mg/kg, po; assay type: ADME, organism-based; settings: in vivo, read-out: Vdss
Mus musculus [21] = assay: In vivo inhibition of cathepsin C in C57BL/6J mouse lung homogenates assessed as cleavage of H-Gly-Arg)2 R110 at 30 mg/kg administered intranasally after 1.5 hrs; assay type: functional; set-up: scale not given: the % may be the effect or the level left
Plasma [22] = assay: Metabolic stability in rat plasma in presence of glutathione; assay type: ADME, cell-free
Plasma [23] = assay: Metabolic stability in rat plasma in presence of free cysteine; assay type: ADME, cell-free
Plasma [24] = assay: Metabolic stability in rat plasma in presence of broad spectrum esterase inhibitor; assay type: ADME, cell-free
Plasma [25] = assay: Metabolic stability in rat plasma in presence of rat serum albumin; assay type: ADME, cell-free

Sequence of Procathepsin L (P07711 whole entry): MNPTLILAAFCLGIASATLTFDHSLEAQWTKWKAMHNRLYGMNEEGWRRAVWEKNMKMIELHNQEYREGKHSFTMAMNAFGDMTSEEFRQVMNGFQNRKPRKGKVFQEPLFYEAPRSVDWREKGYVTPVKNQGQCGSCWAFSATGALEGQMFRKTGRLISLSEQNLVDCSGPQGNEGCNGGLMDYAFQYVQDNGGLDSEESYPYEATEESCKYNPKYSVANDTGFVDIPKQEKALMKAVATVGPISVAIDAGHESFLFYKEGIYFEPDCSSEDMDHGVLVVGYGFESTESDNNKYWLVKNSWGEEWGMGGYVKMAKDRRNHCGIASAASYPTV
Sequence of Cathepsin S (P25774 whole entry): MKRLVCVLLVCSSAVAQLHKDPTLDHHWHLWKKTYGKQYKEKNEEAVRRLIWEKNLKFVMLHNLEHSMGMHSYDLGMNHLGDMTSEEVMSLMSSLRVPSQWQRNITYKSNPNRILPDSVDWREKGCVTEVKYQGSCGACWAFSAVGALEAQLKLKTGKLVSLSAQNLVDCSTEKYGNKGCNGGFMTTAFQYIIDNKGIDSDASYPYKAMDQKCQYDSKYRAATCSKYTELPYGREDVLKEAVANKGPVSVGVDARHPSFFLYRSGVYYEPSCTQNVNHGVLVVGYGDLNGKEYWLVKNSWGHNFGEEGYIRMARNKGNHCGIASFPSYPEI
Sequence of Dipeptidyl peptidase 1 (P53634 25-134 limits assumed): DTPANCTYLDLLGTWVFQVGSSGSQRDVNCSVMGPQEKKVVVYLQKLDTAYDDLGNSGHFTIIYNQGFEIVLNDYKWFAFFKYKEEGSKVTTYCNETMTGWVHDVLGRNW
Sequence of Dipeptidyl peptidase 1 (P53634 231-394 limits assumed): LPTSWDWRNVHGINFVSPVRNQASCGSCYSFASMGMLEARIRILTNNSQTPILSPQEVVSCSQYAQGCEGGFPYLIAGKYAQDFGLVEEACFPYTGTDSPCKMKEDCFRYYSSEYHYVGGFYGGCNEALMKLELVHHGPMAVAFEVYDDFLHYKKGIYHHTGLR
Sequence of Dipeptidyl peptidase 1 (P53634 395-463 limits assumed): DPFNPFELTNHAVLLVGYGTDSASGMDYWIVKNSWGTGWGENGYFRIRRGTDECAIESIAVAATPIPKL

SMILES	IC50 (Procathepsin L) [nM]	IC50 (Cathepsin B) [nM]	IC50 (Dipeptidyl peptidase 1) [nM]	IC50 (Cathepsin K) [nM]	IC50 (Cathepsin S) [nM]	remaining at 0.5 h [1] [%]	other results
C[C@H]1C[C@@H](NS(=O)(=O)c2cccc(Br)c2)CN1C#N	3160	> 25100	158	251	3980	–	–
COc1ccc(OC)c(S(=O)(=O)N[C@@H]2C[C@H](C)N(C#N)C2)c1	3160	> 25100	126	631	15800	–	–
C[C@H]1C[C@@H](NS(=O)(=O)c2cc(Br)ccc2Br)CN1C#N	501	> 25100	3.16	39.8	1000	88	Activity (Mus musculus [2]): 32%; Activity (Mus musculus [3]): 53%; bioavailability [4]: 20%; Activity (Mus musculus [5]): 28%; clearance [6]: 29 mL/min/kg; Activity (Mus musculus [7]): 85%; Vd [8]: 0.4 L/kg; clearance [9]: 16 mL/min/kg; half-life [10]: 12 min; F (Rattus norvegicus [11]): 8%; Activity (Mus musculus [12]): 16%; half-life [13]: 42 min; AUC (Rattus norvegicus [14]): 7 ng·h/mL; Activity (Mus musculus [15]): 35%; Vd [16]: 1.3 L/kg; half-life [17]: 12 min; AUC [18]: 1180 ng·h/mL; bioavailability [19]: 1%; Vd [20]: 3.1 L/kg; Activity (Mus musculus [21]): 66%
N#CN1CC[C@@H](NC(=O)c2ccc(F)cc2)C1	–	3980	2510	63.1	12600	–	–
CC(C)(C)OC(=O)N1CC[C@@H](NS(=O)(=O)c2cccc(Br)c2)C1	> 25100	> 25100	> 25100	> 25100	> 25100	≥ 100	–
COc1ccc(OC)c(S(=O)(=O)N[C@@H]2C[C@@H](C)N(C#N)C2)c1	> 25100	> 25100	> 25100	> 25100	> 25100	88	–
C[C@@H]1C[C@@H](NS(=O)(=O)c2cccc(Br)c2)CN1C#N	2510	> 25100	15800	1000	15800	45	–
N#CN1CCCC1 [CYANO-PYRROLIDINE]	1580	> 25100	> 25100	3980	25100	–	–

Now from value to molecule, other results behind:

IC50 (Procathepsin L) [nM]	IC50 (Cathepsin B) [nM]	IC50 (Dipeptidyl peptidase 1) [nM]	IC50 (Cathepsin K) [nM]	IC50 (Cathepsin S) [nM]	remaining at 0.5 h [1] [%]	SMILES	other results
25.1	1580	< 0.398	2	126	18	N#CN1CC[C@@H](NS(=O)(=O)c2cc(Br)ccc2Br)C1	–
1260	12600	10	79.4	2000	23	COc1ccc(OC)c(S(=O)(=O)N[C@@H]2CCN(C#N)C2)c1	–
631	5010	2000	1260	1580	13	N#CN1CCC(CCc2ccccc2)C1 (centres undefined)	–
39.8	6310	7.94	7.94	316	18	N#CN1CC[C@@H](NS(=O)(=O)c2cccc(Br)c2)C1	Stability (Plasma [22]): Stable; Stability (Plasma [23]): Stable; Stability (Plasma [24]): Stable; Stability (Plasma [25]): Stable
12600	> 25100	> 25100	5010	> 25100	95	O=CN1CC[C@@H](NS(=O)(=O)c2cccc(Br)c2)C1	–
–	3980	316	31.6	501	48	N#CN1CC[C@H](NS(=O)(=O)c2ccccc2)C1	–
–	10000	316	200	1580	30	N#CN1CC[C@@H](NS(=O)(=O)c2ccccc2)C1	–
1260	1260	1000	–	3980	–	N#CN1CC[C@@H](NC(=O)Nc2ccccc2)C1	–
–	–	> 25100	10000	7940	–	N#CN1CCCC(CCc2ccccc2)C1 (centres undefined)	–
